Source: ChEMBL document CHEMBL1124779, “Synthesis and antitumor activity of 1-[[(dialkylamino)alkyl]amino]-4-methyl-5H-pyrido[4,3-b]benzo[e]- and -benzo[g])indoles. A new class of antineoplastic agents” (1990)
≈ marks a conversion by molar mass, not a printed value. Where “and” joins values, the source holds several entries; their conditions need not be identical. Equal entries are not always repeated.

How the values were obtained:
P388 [1] = assay: In vivo T/C (survival time treated/survival time control x 100) was determined against P388 leukemia cells at 40 mg/Kg; type: functional, Mus musculus
How it was run: (§1)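 B6D2 F1 mice, at least five per group, were inoculated ip on day 0 with 10^6 viable P388 cells (25 mL/kg). Compounds were dissolved in distilled water and given ip (25 mL/kg) daily on days 1–4. Mortality was checked daily, with necropsy of dead animals. T/C×100 was median survival, treated versus control. Survivors beyond 50 days counted as cured and were excluded from the median.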

P388 [2] = assay: In vitro cytotoxicity was determined against P388 leukemia cells; type: functional; details: Mus musculus, read-out: ID50 (the source's name)
How it was run: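 P388 cells in exponential growth, RPMI 1640 with 2 mM glutamine, 10 μM 2-mercaptoethanol and 10% FCS, 5% CO2, 37 °C. Cells at 10^5 cells/mL. Drugs in distilled water added on day 0. Cells counted by Coulter counter after 96 h. ID50 (μg/mL, 50% inhibition of proliferation) estimated by regression of concentration/response data.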

L1210 [3] = assay: Tested for cytotoxicity in the multiple tumor disk diffusion soft agar assay at the dose of 15 ug/disk against leukemia L1210; range is 450-600; type: functional, Mus musculus
How it was run: (§2)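 Soft agar disk diffusion: bottom layer 0.8% noble agar, top layer 0.47% noble agar, both in 1:1 CMRL-Fischer medium with 11% horse serum. Top layer seeded with 5×10^3 L1210 cells or 10^6 solid tumor cells (C38, PO3). Drug applied on a dried 6-mm filter-paper disk. Incubation 7-11 days. Inhibition zone measured by inverted microscope, in units (1 unit = 30 μm).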

[4] = Cytotoxicity in the multiple tumor disk diffusion soft agar assay at the dose of 15 ug/disk against solid tumor C38.; type: functional, Mus musculus; how it was run: as §2
P388 [5] = assay: In vivo T/C (survival time treated/survival time control x 100) was determined against P388 leukemia cells at 20 mg/Kg; type: functional, Mus musculus; how it was run: as §1
[6] = Tested for cytotoxicity in the multiple tumor disk diffusion soft agar assay at the dose of 15 ug/disk against solid tumor C38; U = 32 uM; type: functional, Mus musculus; how it was run: as §2
L1210 [7] = assay: Tested for cytotoxicity in the multiple tumor disk diffusion soft agar assay at the dose of 15 ug/disk against leukemia L1210; U = 32 uM; type: functional, Mus musculus; how it was run: as §2
L1210 [8] = assay: Cytotoxicity in the multiple tumor disk diffusion soft agar assay at the dose of 15 ug/disk against leukemia L1210; type: functional, Mus musculus; how it was run: as §2
L1210 [9] = assay: Tested for cytotoxicity in the multiple tumor disk diffusion soft agar assay at the dose of 15 ug/disk against leukemia L1210; type: functional, Mus musculus; how it was run: as §2
[10] = Cytotoxicity in the multiple tumor disk diffusion soft agar assay at the dose of 15 ug/disk against solid tumor PO3; type: functional, Mus musculus; how it was run: as §2
[11] = Tested for cytotoxicity in the multiple tumor disk diffusion soft agar assay at the dose of 15 ug/disk against solid tumor C38; type: functional, Mus musculus; how it was run: as §2
L1210 [12] = assay: In vivo T/C (survival time treated/survival time control x 100) was determined against L1210 leukemia cells at 20 mg/Kg; type: functional, Mus musculus
How it was run: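 B6D2 F1 mice, at least five per group, were inoculated ip on day 0 with 10^5 viable L1210 cells (25 mL/kg). Compounds were dissolved in distilled water and given ip (25 mL/kg) on days 1–4. Deaths were checked daily, with necropsy to separate tumor from toxic death. T/C×100 was median survival of treated over controls. Mice surviving over 50 days counted as cured and were excluded from the median.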

[13] = Tested for cytotoxicity in the multiple tumor disk diffusion soft agar assay at the dose of 15 ug/disk against solid tumor PO3; type: functional, Mus musculus; how it was run: as §2
[14] = Tested for cytotoxicity in the multiple tumor disk diffusion soft agar assay at the dose of 15 ug/disk against solid tumor C38; range is 650-675; type: functional, Mus musculus; how it was run: as §2
P388 [15] = assay: In vivo T/C (survival time treated/survival time control x 100) was determined against P388 leukemia cells at 10 mg/Kg; type: functional, Mus musculus; how it was run: as §1
L1210 [16] = assay: Tested for cytotoxicity in the multiple tumor disk diffusion soft agar assay at the dose of 15 ug/disk against leukemia L1210; range is 300-375; type: functional, Mus musculus; how it was run: as §2
Mus musculus = assay: In vivo total number of survivors was determined against P388 leukemia cells out of 5 mouse at 50 day; type: functional; how it was run: as §1
L1210 [17] = assay: Tested for cytotoxicity in the multiple tumor disk diffusion soft agar assay at the dose of 15 ug/disk against leukemia L1210; range is 0-450; type: functional, Mus musculus; how it was run: as §2
[18] = Tested for cytotoxicity in the multiple tumor disk diffusion soft agar assay at the dose of 15 ug/disk against solid tumor PO3; range is 350-450; type: functional, Mus musculus; how it was run: as §2

Compound	IC50 (P388 [2]) [µg/mL]	Cytotoxicity [4] [U]	T/C x100 (P388 [5])	Cytotoxicity (L1210 [8])	Cytotoxicity [10] [U]	T/C x100 (L1210 [12])	also measured
CCN(CC)CCCNc1ncc(C)c2c1c1c3ccccc3ccc1n2C	0.1 (≈ 0.267 µM)	520					T/C x100 (P388 [1]): 124; Cytotoxicity (L1210 [3]): 450 U
Cc1cnc(NCCCN(C)C)c2c3ccc4c(O)cccc4c3n(C)c12	0.025 (≈ 0.069 µM)		135				Cytotoxicity [6]: 900 U; Cytotoxicity (L1210 [7]): 675 U
CCN(CC)CCCNc1[nH]cc(C)c2nc3c(ccc4cc(OC)ccc43)c1-2	0.5 (≈ 1.28 µM)	285		200 U	200		T/C x100 (P388 [1]): 131; Cytotoxicity (L1210 [9]): 325 U
COc1ccc2c(ccc3[nH]c4c(C)cnc(NCCCN(C)C)c4c32)c1	0.75 (≈ 2.07 µM)			750 U and 350 U		127	Cytotoxicity [11]: 800 U and 450 U; Cytotoxicity [13]: 630 U and 300 U
CCN(CC)CCCNc1ncc(C)c2c1c1c3ccc(O)cc3ccc1n2C	0.025 (≈ 0.064 µM)		232	450 U		129	Cytotoxicity [14]: 650 U
CCN(CC)CCCNc1[nH]cc(C)c2nc3c(ccc4ccccc43)c1-2	0.75 (≈ 2.08 µM)	460		500 U	200		T/C x100 (P388 [15]): 102; Cytotoxicity (L1210 [16]): 300 U
Cc1cnc(NCCCN(C)C)c2c3c4ccc(O)cc4ccc3n(C)c12	0.015 (≈ 0.0414 µM)	750	243	350 U		127	Survivors (Mus musculus): 1; Cytotoxicity (L1210 [17]): 0 U; Cytotoxicity [18]: 350 U
CCN(CC)CCCNc1ncc(C)c2c1c1ccc3cc(O)ccc3c1n2C	0.1 (≈ 0.256 µM)	325	124	300 U	350		Cytotoxicity (L1210 [9]): 400 U
